In brackets after ≈: the same amount, converted by molar mass.
Key:
[1] = HPLC capacity factor (k'); assay type: ADME
Method in brief: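 Ion-pair reversed-phase HPLC on ODS-2 (10 μm) at 45 °C. Mobile phase: 10 mM sodium heptanesulfonate plus 50 mM KH2PO4 (pH 3.5)–methanol 45:55, 1 mL/min. Samples at 100 μg/mL in DMF, injected in duplicate, UV 280 nm. k' = (tR − t0)/t0.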

Bacillus cereus = experiment: In vitro minimum inhibitory concentration for Bacillus cereus ATCC 11778; assay type: functional
Method in brief: (§1)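 Serial 2-fold agar dilution in Mueller Hinton medium, run alongside a reference quinolone. Inoculum adjusted to 10⁸ cfu/mL; compound range 0.007–16 μg/mL.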

Klebsiella pneumoniae = experiment: In vitro minimum inhibitory concentration to inhibit Klebsiella pneumoniae ATCC 10031; assay type: functional; method in brief: as §1
Escherichia coli = experiment: In vitro minimum inhibitory concentration for Escherichia coli ATCC 10799; assay type: functional; method in brief: as §1
Bacillus subtilis = experiment: In vitro minimum inhibitory concentration for Bacillus subtilis ATCC 6633; assay type: functional; method in brief: as §1
[2] = system: Staphylococcus epidermidis; experiment: In vitro minimum inhibitory concentration for Staphylococcus epidermidis ATCC 155-1; assay type: functional; method in brief: as §1
Enterobacter cloacae = experiment: In vitro minimum inhibitory concentration for Enterobacter cloacae ATCC 23355; assay type: functional
Staphylococcus aureus = experiment: In vitro minimum inhibitory concentration for Staphylococcus aureus ATCC 25178; assay type: functional; method in brief: as §1
Enterococcus faecalis = experiment: In vitro minimum inhibitory concentration for Streptococcus faecalis ATCC 10541; assay type: functional; method in brief: as §1
Proteus vulgaris = experiment: In vitro minimum inhibitory concentration for Proteus vulgaris ATCC 8427; assay type: functional; method in brief: as §1
Morganella morganii = experiment: In vitro minimum inhibitory concentration for Morganella morganii ATCC 8019; assay type: functional; method in brief: as §1

| Compound | Log k' [1] | also measured |
| --- | --- | --- |
| CC1(N)CN(c2c(F)c(N)c3c(=O)c(C(=O)O)cn(-c4ccc(F)cc4F)c3c2F)C1 | 0.3189 | – |
| NCC1CN(c2c(F)cc3c(=O)c(C(=O)O)cn(C4CC4)c3c2F)C1 | -0.196 | – |
| CC1(N)CN(c2c(F)cc3c(=O)c(C(=O)O)cn(-c4ccc(F)cc4)c3c2F)C1 | 0.1106 | – |
| CNC1(C)CN(c2nc3c(cc2F)c(=O)c(C(=O)O)cn3C(C)(C)C)C1 | 0.2107 | – |
| O=C(O)c1cn(C2CC2)c2cc(N3CCC3)c(F)cc2c1=O | 0.7188 | – |
| CC1(CN)CN(c2cc3c(cc2F)c(=O)c(C(=O)O)cn3C2CC2)C1 | -0.0782 | – |
| CCNCC1CN(c2c(F)cc3c(=O)c(C(=O)O)cn(C4CC4)c3c2F)C1 | 0.2742 | – |
| CC1(N)CN(c2nc3c(cc2F)c(=O)c(C(=O)O)cn3CCF)C1 | -0.1706 | – |
| CCNCC1(C)CN(c2cc3c(cc2F)c(=O)c(C(=O)O)cn3C2CC2)C1 | -0.0356 | – |
| CC1(N)CN(c2nc3c(cc2F)c(=O)c(C(=O)O)cn3-c2ccc(F)cc2F)C1 | 0.0792 | – |
| CCn1cc(C(=O)O)c(=O)c2cc(F)c(N3CC(C)(N)C3)c(Cl)c21 | 0.121 | – |
| CCn1cc(C(=O)O)c(=O)c2cc(F)c(N3CC(C)(N)C3)nc21 | -0.2296 | – |
| NC1CN(c2nc3c(cc2F)c(=O)c(C(=O)O)cn3-c2ccc(F)cc2F)C1 | 0.0063 | – |
| CC1(N)CN(c2cc3c(cc2F)c(=O)c(C(=O)O)cn3CCF)C1 | 0.0374 | – |
| O=C(O)c1cn(C2CC2)c2c(F)c(N3CCC3)c(F)cc2c1=O | 0.9074 | – |
| NC1CN(c2c(F)cc3c(=O)c(C(=O)O)cn(-c4ccc(F)cc4F)c3c2Cl)C1 | 0.128 | – |
| CC1(N)CN(c2c(F)cc3c(=O)c(C(=O)O)cn(-c4ccc(F)cc4F)c3c2Cl)C1 | 0.3448 | – |
| CCC1(O)CN(c2cc3c(cc2F)c(=O)c(C(=O)O)cn3C2CC2)C1 | 0.6222 | – |
| CC1(N)CN(c2nc3c(cc2F)c(=O)c(C(=O)O)cn3-c2ccc(F)cc2)C1 | -0.0388 | – |
| NCC1CN(c2cc3c(cc2F)c(=O)c(C(=O)O)cn3C2CC2)C1 | -0.1549 | – |
| O=C(O)c1cn(C2CC2)c2cc(N3CC(O)C3)c(F)cc2c1=O | 0.1906 | – |
| CCC1(O)CN(c2c(F)cc3c(=O)c(C(=O)O)cn(C4CC4)c3c2F)C1 | 0.7591 | – |
| CNC1CN(c2c(F)cc3c(=O)c(C(=O)O)cn(-c4ccc(F)cc4F)c3c2Cl)C1 | 0.25 | – |
| Nc1c(F)c(N2CC(N)C2)c(F)c2c1c(=O)c(C(=O)O)cn2-c1ccc(F)cc1F | 0.1424 | – |
| CCn1cc(C(=O)O)c(=O)c2cc(F)c(N3C[C@@H](N)[C@@H]3C)c(Cl)c21 | 0.16 | MIC (Bacillus cereus): 0.12 µg/mL (≈ 0.339 µM); MIC (Klebsiella pneumoniae): 0.03 µg/mL (≈ 0.0848 µM); MIC (Escherichia coli): 0.06 µg/mL (≈ 0.17 µM); MIC (Bacillus subtilis): 0.03 µg/mL (≈ 0.0848 µM); MIC [2]: 0.12 µg/mL (≈ 0.339 µM); MIC (Enterobacter cloacae): 0.06 µg/mL (≈ 0.17 µM); MIC (Staphylococcus aureus): 0.12 µg/mL (≈ 0.339 µM); MIC (Enterococcus faecalis): 0.5 µg/mL (≈ 1.41 µM); MIC (Proteus vulgaris): 0.25 µg/mL (≈ 0.707 µM); MIC (Morganella morganii): 0.03 µg/mL (≈ 0.0848 µM) |
| Nc1c(F)c(N2CC(O)C2)c(F)c2c1c(=O)c(C(=O)O)cn2C1CC1 | 0.3487 | – |
| CNC1(C)CN(c2cc3c(cc2F)c(=O)c(C(=O)O)cn3C(C)(C)C)C1 | 0.303 | – |
| O=C(O)c1cn(C2CC2)c2c(F)c(N3CC(O)C3)c(F)cc2c1=O | 0.3264 | – |
| CC1(N)CN(c2c(F)cc3c(=O)c(C(=O)O)cn(CCF)c3c2F)C1 | -0.1871 | – |
| CNC1(C)CN(c2nc3c(cc2F)c(=O)c(C(=O)O)cn3C2CC2)C1 | 0.0408 | – |

Source: ChEMBL document CHEMBL1127424, “7-azetidinylquinolones as antibacterial agents. 2. Synthesis and biological activity of 7-(2,3-disubstituted-1-azetidinyl)-4-oxoquinoline- and -1,8-naphthyridine-3-carboxylic acids. Properties and structure-activity relationships of quinolones with an azetidine moiety” (J Med Chem, 1994)
